FN deposition inh: inhibitors of fibronectin matrix deposition, primary screen, AH1F cells, Alexa488-fibronectin fluorescence, plate reader; inhibition, % at 12.6 µM; 0.086% of 350,000 active; AH1F fibroblasts, overnight; AID 743247, 2014;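 active = mean inhibition across replicates of 30% or more, regardless of how many single replicates reach that level; inconclusive = mean under 30% yet at least half of replicates reach 30%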;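 note: positive control wells lacked labelled fibronectin entirely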
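Assay system: AH1F fibroblast monolayer, labelled fibronectin deposition. Amount: 10000 cells per well. Also added: labelled fibronectin 24 nM. Compound: single-point pinned compound. Incubation: cell attachment 1 h, compound and FN exposure overnight. Detection: fluorescence after three HBSS washes, excitation 485 nm, emission 525 nm. Read-out: inhibition of fibronectin deposition signal.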
TROY NFkB inh: inhibitors of TROY-driven NF-kB signaling, primary screen, Q293 LMP1-TROYcd cells, NF-kB luciferase, uHTS. Q293 LMP1-TROYcd NF-kB luciferase reporter, 4 h. inhibition, % at 10 µM. 0.98% of 360,000 active. AID 1347056, 2019;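 active = compounds whose plate-normalised and pattern-corrected inhibition of the luciferase reporter signal at the single screening dose is 50% or more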
TWEAK Fn14 block: inhibitors of TWEAK-Fn14 signaling, primary screen, luciferase reporter cells, uHTS | TWEAK-stimulated Fn14 reporter cells, luciferase luminescence, 8 h | inhibition, % at 10 µM | 2% of 360,000 active | AID 1159606, 2016; in the data active = inhibition above about 50%
XiGFP reactiv: activators of inactive X chromosome reactivation, primary screen, imaging, XiGFP fibroblasts, GFP high-content imaging, set 2 | 0.055% of 360,000 active | XiGFP mouse fibroblasts, % GFP-positive cells imaging, 3 d; cells co-treated with 5-aza-dC sensitizer; scaled so ellipticine positive control = 100% | activation, % at 7.58 µM;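 active = mean normalized replicate activation at least 10% and every replicate at or above 10%; inconclusive = only one of the two criteria met; inactive = mean below 10% and not all replicates reach 10%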;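 note: 0% = median of on-plate neutral control wells and 100% = ellipticine 6 µM median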
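Material: SV40-immortalized XiGFP fibroblast cells, line 68-5-11 | Buffer or medium: DMEM containing 5-aza-dC | Dosing: One concentration, pinned | Times: 3 d treatment, 15 min room-temperature fixation | Controls: Ellipticine 6 µM positive control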
LGR2 inh: inhibitors of bursicon-induced LGR2 CRE-luciferase signal, primary screen, cell-based, HEK293, CRE-luciferase reporter, bursicon stimulation; bursicon-stimulated, 4 h; Drosophila bursicon receptor LGR2 (rickets); 0.35% of 380,000 active; inhibition, % at 9.99 µM;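 active = drop in luminescence signal, shown as inhibition above about 50% in the replicate tests, limit read from the data, passing the limit was not always enough; inconclusive = probably only some replicates passing the limit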;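 note: agonist challenge used bursicon conditioned medium at about half maximal strength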
EWS-Fli block: EWS/Fli-driven NR0B1 reporter inhibitors, primary screen, A673 cells, NR0B1 luciferase, luminescence, MLPCN library; AID 651661, 2012; 0.67% of 350,000 active; viability-normalised; inhibition, % at 12.6 µM;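 active = mean inhibition of at least 50% after viability correction, with every replicate also passing that limit; inconclusive = mean reaches 50% but only one of two replicates passes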;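 note: firefly luciferase signal divided by Alamar Blue viability fluorescence both relative to DMSO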
The depositor's hits bear a star; ? = inconclusive; / = no result given; ! = not confirmed by another sample. Only some compounds are listed: those with a hit (about 2.3% of all), similar ones and a draw of the others.

SMILES	FN deposition inh	TROY NFkB inh	TWEAK Fn14 block	XiGFP reactiv	LGR2 inh	EWS-Fli block
COc1cc(C2C3=C(COC3=O)OC(C)(C)Oc3cc4c(cc32)OCO4)cc(OC)c1OC (stereo unspecified)	-35	17	-5	1	-17	54*
C[C@@H]1CN([C@@H](C)CO)C(=O)c2cc(-c3cccc(F)c3)cnc2O[C@H]1CN(C)Cc1ccccn1	/	/	/	0	16	2
COCCCNC(=O)C1CCC(=O)N1Cc1ccccc1Cl (stereo unspecified)	/	/	85*	/	-11	/
Cc1onc(-c2ccccc2Cl)c1C(=O)NNC(=O)c1cccc(F)c1	-7	6	76*	3	8	0
O=C(COc1ccccc1C(=O)NCc1ccccn1)Nc1ccc(Br)cc1	/	-24	-31	0	-6	65*
Cc1cccc(Cn2nc(C(C)(C)C)cc2C(=O)Nc2ccc(F)cc2)c1	-6	58*	26	0	?	-48
COc1ccc(N2CCN(CCNC(=O)c3ccc4nc5ccccc5c(=O)n4c3)CC2)cc1	0	13	37	0	5	2
CC1CN(c2sc(S(C)(=O)=O)nc2S(=O)(=O)c2ccc(Cl)cc2)CC(C)O1 (stereo unspecified)	-8	20	57*	0	23	16
COc1ccc(S(=O)(=O)N[C@H]2CC[C@H](CCn3cc(-c4cccc(F)c4)nn3)O[C@@H]2CO)cc1	/	/	/	0	-8	6
COc1cccc(/C=C2\CCc3ccccc3C2=O)c1	2	25	61*	0	36	31
COc1ccc(C)cc1NC(=O)CNC(c1ccccc1)c1ccc(C)cc1 (stereo unspecified)	-3	18	22	1	-8	55*
O=C(CSc1nnc(-c2ccccc2)n1-c1ccccc1)c1ccc[nH]1	33*	14	-1	0	-10	/
COc1ccc2oc(=Nc3cccc(F)c3)c(C(N)=O)cc2c1	/	-73	-10	0	-49	-25
C/C=C/c1cnc2c(c1)C(=O)N([C@@H](C)CO)C[C@@H](C)[C@H](CN(C)C(=O)C1CC1)O2	/	/	/	-1	3	-12
CN(C)CCCNC(=O)C[C@@H]1CC[C@@H]2[C@H](COc3ccc(NC(=O)C4CCC4)cc3C(=O)N2C)O1	-9	/	/	0	-4	-5
COCOc1cc(O)c(C(=O)/C=C/c2ccccc2)c(OCOC)c1	/	21	71*	/	30	8
O=C(NC1Cc2ccccc2C1)[C@@H]1N[C@@H]2c3ccc(C4=CCCCC4)c(=O)n3C[C@@H]2[C@H]1CO	/	/	/	1	14	4
O=C(Nc1cccc(F)c1)N1CC(=O)N2[C@@H](CO)[C@@H](c3ccc(C#CC4CC4)cc3)[C@@H]2C1	/	/	/	0	-6	8
COc1ccc(NS(=O)(=O)c2cc(NC(=O)c3ccc(=O)[nH]c3)ccc2C)cc1	-4	14	1	0	-12	-22
CCCCCCCCCc1nc2sc3c(c2c(=O)n1NC(=O)c1ccc([N+](=O)[O-])cc1)CC(C)(C)OC3	/	42	56*	0	24	/
N#Cc1cccc(C=C(C(=O)c2ccccc2)c2ccccc2)c1	7	-50	64*	0	26	15
O=C1c2c(O)ccc(O)c2C(=O)c2c(NCCNCCO)ccc(NCCNCCO)c21	0	78*!	93*!	0	102*	40
CN(Cc1ccccc1)C(=O)NC1CCCCC1	-10	-10	9	/	/	/
CCC(=O)NNC(=O)Cc1c(C)n(C(=O)c2ccc(Cl)cc2)c2ccc(OC)cc12	-13	-11	56*	0	16	9
Cc1c(C(=O)OCCOc2ccccc2)[nH]c2c1C(=O)CCC2	/	66*	82*	/	/	/
SMILES	FN deposition inh	TROY NFkB inh	TWEAK Fn14 block	XiGFP reactiv	LGR2 inh	EWS-Fli block
O=C(N/N=C/c1ccc(OC(F)F)cc1OC(F)F)c1ccc(Br)cc1	-4	-8	-28	0	-1	/
O=C(CSc1nc2ccccc2o1)Nc1nc2c(s1)CCCC2	7	0	89*	4	25	44
Cc1cc(Nc2ccccc2)nn1C(=O)c1ccc(Br)cc1	/	/	53*	/	/	/
COc1ccccc1CN(C)C[C@H]1OCc2cn(nn2)CCCC(=O)N([C@@H](C)CO)C[C@H]1C	-16	/	/	0	-13	3
Cn1c(=O)c(C(=O)Nc2ncccc2O)c(O)c2ccccc21	3	-22	8	/	/	/
COc1ccccc1CNC(=O)C[C@H]1CC[C@H]2[C@@H](COC[C@H](O)CN2C(=O)Nc2ccc(F)cc2)O1	-3	/	/	0	-17	-12
CC(=O)N1c2ccccc2N=C(c2ccc(C(F)(F)F)cc2)C1C(=O)NC1CCCC1 (stereo unspecified)	10	/	/	0	-39	-10
O=C(C[C@H]1CC[C@@H](NC(=O)Nc2cc(F)ccc2F)[C@H](CO)O1)NCCCN1CCOCC1	-5	/	/	0	-3	-1
Cc1cc(C(=O)COC(=O)c2ccc(O)cc2O)c(C)n1-c1ccc(OC(F)F)cc1	-4	3	15	-1	2	12
CCOC(=O)c1sc(NC(=O)c2cc3ccccc3o2)nc1C	4	-40	-13	0	-69	87*
CC(C)(C)C1CCc2onc(C(=O)NC3CCCC3)c2C1 (stereo unspecified)	/	14	-16	/	2	-7
C/C(=N\NC(=O)C(c1ccccc1)c1ccccc1)c1ccccn1	11	-24	57*	0	25	/
C[C@@H]1CN([C@@H](C)CO)C(=O)c2cc(NC(=O)c3ccncc3)ccc2O[C@H]1CN(C)C(=O)Nc1ccc(C(F)(F)F)cc1	4	/	/	-1	1	0
CCCN1CCC(=O)N([C@H](CSc2ccccc2)c2ccccc2)CC1	-3	-25	0	0	-47	-78
C=CCN1C(=O)NC(c2ccc(OC)cc2)(C(F)(F)F)S/C1=C(\C#N)c1nnc(N2CCOCC2)n1-c1ccccc1 (stereo unspecified)	9	-7	50*	0	12	1
COc1ccc(S(=O)(=O)N2c3ccccc3OCC2C(C)(C)C)cc1 (stereo unspecified)	0	4	-6	2	18	58*

Compound activity deposited in PubChem by several laboratories.
